Test results from ChEMBL document CHEMBL4138126, “Synthesis, antiproliferative, anti-tubulin activity, and docking study of new 1,2,4-triazoles as potential combretastatin analogues” (Eur J Med Chem, 2017).

Key:
MOLT-4 = assay: Growth inhibition of human MOLT4 cells assessed as cell growth at 10 uM after 48 hrs by sulforhodamine B assay; assay type: functional; conditions: MOLT-4, 48 h, read-out: Activity
Method in brief: (§1)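 NCI 60-cell-line panel screen (nine cancer types). Compounds added at single concentration 10^-5 M, cultures incubated 48 h; growth inhibition percentages reported.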

NCI-H522 = assay: Growth inhibition of human NCI-H522 cells assessed as cell growth at 10 uM after 48 hrs by sulforhodamine B assay; assay type: functional; conditions: NCI-H522, 48 h, read-out: Activity; method in brief: as §1
A498 = assay: Growth inhibition of human A498 cells assessed as cell growth at 10 uM after 48 hrs by sulforhodamine B assay; assay type: functional; conditions: A498, 48 h, read-out: Activity; method in brief: as §1
M14 = assay: Growth inhibition of human M14 cells assessed as cell growth at 10 uM after 48 hrs by sulforhodamine B assay; assay type: functional; conditions: M14, 48 h, read-out: Activity; method in brief: as §1
CCRF-CEM = assay: Growth inhibition of human CCRF-CEM cells assessed as cell growth at 10 uM after 48 hrs by sulforhodamine B assay; assay type: functional; conditions: read-out: Activity; method in brief: as §1
NCI-H460 = assay: Growth inhibition of human NCI-H460 cells assessed as cell growth at 10 uM after 48 hrs by sulforhodamine B assay; assay type: functional; conditions: NCI-H460, 48 h, read-out: Activity; method in brief: as §1
LOX IMVI = assay: Growth inhibition of human LOXIMVI cells assessed as cell growth at 10 uM after 48 hrs by sulforhodamine B assay; assay type: functional; conditions: read-out: Activity; method in brief: as §1
OVCAR-8 = assay: Growth inhibition of human OVCAR8 cells assessed as cell growth at 10 uM after 48 hrs by sulforhodamine B assay; assay type: functional; conditions: OVCAR-8, 48 h, read-out: Activity; method in brief: as §1
HCT-15 = assay: Growth inhibition of human HCT15 cells assessed as cell growth at 10 uM after 48 hrs by sulforhodamine B assay; assay type: functional; conditions: HCT-15, 48 h, read-out: Activity; method in brief: as §1
HT-29 = assay: Growth inhibition of human HT-29 cells assessed as cell growth at 10 uM after 48 hrs by sulforhodamine B assay; assay type: functional; conditions: HT-29, 48 h, read-out: Activity; method in brief: as §1
IGROV-1 = assay: Growth inhibition of human IGROV1 cells assessed as cell growth at 10 uM after 48 hrs by sulforhodamine B assay; assay type: functional; conditions: IGROV-1, 48 h, read-out: Activity; method in brief: as §1
HOP-62 = assay: Growth inhibition of human HOP62 cells assessed as cell growth at 10 uM after 48 hrs by sulforhodamine B assay; assay type: functional; conditions: HOP-62, 48 h, read-out: Activity; method in brief: as §1
SK-MEL-2 = assay: Growth inhibition of human SK-MEL-2 cells assessed as cell growth at 10 uM after 48 hrs by sulforhodamine B assay; assay type: functional; conditions: SK-MEL-2, 48 h, read-out: Activity; method in brief: as §1
T47D = assay: Growth inhibition of human T47D cells assessed as cell growth at 10 uM after 48 hrs by sulforhodamine B assay; assay type: functional; conditions: read-out: Activity
Method in brief: (§2)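 NCI 60-cell-line panel from nine tumour types (leukaemia, lung, colon, CNS, melanoma, ovarian, renal, prostate, breast). Each compound was added at one single concentration, and cultures were incubated for 48 h. Results are reported as percent growth inhibition.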

HepG2 = assay: Cytotoxicity in human HepG2 cells assessed as reduction in cell viability incubated for 48 hrs by MTT assay; assay type: functional, cell-based; conditions: HepG2, 48 h
Method in brief: (§3)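 HepG2 and HL60 (ATCC) grown in DMEM with 10% FBS, 2 mM L-glutamine, penicillin/streptomycin, amphotericin B at 37 °C, 5% CO2. Samples dissolved in DMSO, diluted thousandfold in assay. Cells seeded in serum-free medium, treated with serial concentrations 48 h; MTT 4 h, formazan dissolved in acidified isopropanol, A570. Triplicates averaged; viability relative to untreated/vehicle control.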

OVCAR-5 = assay: Growth inhibition of human OVCAR5 cells assessed as cell growth at 10 uM after 48 hrs by sulforhodamine B assay; assay type: functional; conditions: OVCAR-5, 48 h, read-out: Activity; method in brief: as §1
NCI-H23 = assay: Growth inhibition of human NCI-H23 cells assessed as cell growth at 10 uM after 48 hrs by sulforhodamine B assay; assay type: functional; conditions: NCI-H23, 48 h, read-out: Activity; method in brief: as §1
NCI/ADR-RES = assay: Growth inhibition of human NCI-ADR-RES cells assessed as cell growth at 10 uM after 48 hrs by sulforhodamine B assay; assay type: functional; conditions: read-out: Activity; method in brief: as §1
EKVX = assay: Growth inhibition of human EKVX cells assessed as cell growth at 10 uM after 48 hrs by sulforhodamine B assay; assay type: functional; conditions: read-out: Activity; method in brief: as §1
KM12 = assay: Growth inhibition of human KM12 cells assessed as cell growth at 10 uM after 48 hrs by sulforhodamine B assay; assay type: functional; conditions: KM12, 48 h, read-out: Activity; method in brief: as §1
SR = assay: Growth inhibition of human SR cells assessed as cell growth at 10 uM after 48 hrs by sulforhodamine B assay; assay type: functional; conditions: read-out: Activity; method in brief: as §2
HCT-116 = assay: Growth inhibition of human HCT116 cells assessed as cell growth at 10 uM after 48 hrs by sulforhodamine B assay; assay type: functional; conditions: HCT-116, 48 h, read-out: Activity; method in brief: as §1
SK-OV-3 = assay: Growth inhibition of human SKOV3 cells assessed as cell growth at 10 uM after 48 hrs by sulforhodamine B assay; assay type: functional; conditions: SK-OV-3, 48 h, read-out: Activity; method in brief: as §1
NCI-H226 = assay: Growth inhibition of human NCI-H226 cells assessed as cell growth at 10 uM after 48 hrs by sulforhodamine B assay; assay type: functional; conditions: NCI-H226, 48 h, read-out: Activity; method in brief: as §1
HL-60(TB) = assay: Growth inhibition of human HL-60(TB) cells assessed as cell growth at 10 uM after 48 hrs by sulforhodamine B assay; assay type: functional; conditions: HL-60, 48 h, read-out: Activity
Method in brief: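 Screened by the NCI in its 60-cell-line panel covering nine cancer types, including leukemia. Compounds were added at a single concentration, and the cultures were incubated for 48 h. Results are reported as percent growth inhibition.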

HL-60 = assay: Cytotoxicity in human HL60 cells assessed as reduction in cell viability incubated for 48 hrs by MTT assay; assay type: functional, cell-based; conditions: HL-60, 48 h; method in brief: as §3
BT-549 = assay: Growth inhibition of human BT549 cells assessed as cell growth at 10 uM after 48 hrs by sulforhodamine B assay; assay type: functional; conditions: BT-549, 48 h, read-out: Activity; method in brief: as §1
HOP-92 = assay: Growth inhibition of human HOP92 cells assessed as cell growth at 10 uM after 48 hrs by sulforhodamine B assay; assay type: functional; conditions: HOP-92, 48 h, read-out: Activity; method in brief: as §1
NCI-H322M = assay: Growth inhibition of human NCI-H322M cells assessed as cell growth at 10 uM after 48 hrs by sulforhodamine B assay; assay type: functional; conditions: read-out: Activity; method in brief: as §1
Hs-578T = assay: Growth inhibition of human Hs 578T cells assessed as cell growth at 10 uM after 48 hrs by sulforhodamine B assay; assay type: functional; conditions: read-out: Activity; method in brief: as §1
MCF7 = assay: Growth inhibition of human MCF7 cells assessed as cell growth at 10 uM after 48 hrs by sulforhodamine B assay; assay type: functional; conditions: MCF7, 48 h, read-out: Activity; method in brief: as §1
DU-145 = assay: Growth inhibition of human DU145 cells assessed as cell growth at 10 uM after 48 hrs by sulforhodamine B assay; assay type: functional; conditions: DU-145, 48 h, read-out: Activity; method in brief: as §1

SMILES	growth at 10 µM (NCI-H522)	growth at 10 µM (A498)	growth at 10 µM (M14)	growth at 10 µM (NCI-H460)	growth at 10 µM (LOX IMVI)	growth at 10 µM (OVCAR-8)	growth at 10 µM (HCT-15)	growth at 10 µM (HT-29)	growth at 10 µM (IGROV-1)	growth at 10 µM (HOP-62)	growth at 10 µM (SK-MEL-2)	growth at 10 µM (T47D)	IC50 (HepG2)	growth at 10 µM (OVCAR-5)	growth at 10 µM (NCI-H23)	growth at 10 µM (NCI/ADR-RES)	growth at 10 µM (EKVX)	growth at 10 µM (KM12)	growth at 10 µM (SR)	growth at 10 µM (HCT-116)	other results
CCOc1ccc(-n2nc(C(=O)Nc3cc(F)cc(F)c3)nc2-c2cc(OC)c(OC)c(OC)c2)cc1	61.6%	56%	98%	94.7%	86.6%	84.6%	77.9%	89%	85.1%	95%	92.9%	55.9%	36.5 µM	98.8%	84%	81.7%	85.8%	85.9%	61.8%	95.2%	growth at 10 µM (MOLT-4): 63.9%; growth at 10 µM (CCRF-CEM): 84.1%; growth at 10 µM (SK-OV-3): 93%; growth at 10 µM (NCI-H226): 77.2%; growth at 10 µM (HL-60(TB)): 96.1%; IC50 (HL-60): > 100 µM; growth at 10 µM (BT-549): 101%; growth at 10 µM (HOP-92): 67.8%; growth at 10 µM (NCI-H322M): 85.3%; growth at 10 µM (Hs-578T): 75.5%; growth at 10 µM (MCF7): 79%; growth at 10 µM (DU-145): 98.2%
CCOc1ccc(-n2nc(C(=O)Nc3ccccc3)nc2-c2cc(OC)c(OC)c(OC)c2)cc1	22.8%	10.3%	38%	27.9%	55.8%	61.6%	35.4%	13%	55.1%	55.7%	37.7%	39.4%	41.8 µM	84.1%	66.6%	45.7%	53.2%	27.5%	17%	21.2%	growth at 10 µM (MOLT-4): 42.9%; growth at 10 µM (CCRF-CEM): 50.8%; growth at 10 µM (SK-OV-3): 51%; growth at 10 µM (NCI-H226): 80%; growth at 10 µM (HL-60(TB)): 32.9%; IC50 (HL-60): 1.28 µM; growth at 10 µM (BT-549): 60.9%; growth at 10 µM (HOP-92): 46%; growth at 10 µM (NCI-H322M): 67.6%; growth at 10 µM (Hs-578T): 39.6%; growth at 10 µM (MCF7): 37%; growth at 10 µM (DU-145): 89.6%
CCOc1ccc(-n2nc(C(=O)Nc3ccc(F)c(F)c3F)nc2-c2cc(OC)c(OC)c(OC)c2)cc1	71.5%	88.7%	93.9%	104%	94%	93.4%	64.3%	87.8%	95.6%	86.5%	84.1%	65.7%	10.8 µM	81.5%	97.5%	88.6%	78.5%	96%	86.5%	73.4%	growth at 10 µM (SK-OV-3): 85%; growth at 10 µM (NCI-H226): 91.2%; growth at 10 µM (HL-60(TB)): 81.5%; IC50 (HL-60): 10.9 µM; growth at 10 µM (BT-549): 78.9%; growth at 10 µM (HOP-92): 84.9%; growth at 10 µM (NCI-H322M): 69.5%; growth at 10 µM (Hs-578T): 80.7%; growth at 10 µM (MCF7): 79.5%; growth at 10 µM (DU-145): 105%
